# Positions of bridges follow the written chain, without caps; N, C: chain ends. Non-standard residues stand in square brackets, D forms with d. Residues, ends and D or L forms follow the SMILES beside them. *: point of attachment. X1 = CC[C@H](C)CCCCC(=O)*; Dab = NCC[C@H](N)C(=O)O
# Assays:
# Escherichia coli [1] = experiment: Antibacterial activity against Escherichia coli ATCC 25922 assessed as bacterial growth inhibition by broth microdilution assay; assay type: functional
# Method in brief: (§1)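 Broth microdilution. Bacteria from glycerol stocks were grown overnight on blood agar at 37 °C, then colonies were suspended in TSB and grown to OD600 0.5. Compounds were dissolved in DMSO at 6.4 mg mL−1 (stock) and serially diluted in CAMHB (Mg2+ 12.5, Ca2+ 20 μg mL−1) in polypropylene plates. Inoculum was 10^6 CFU mL−1 final, incubated at 37 °C. MIC = lowest concentration without visible growth; values consistent across at least triplicate experiments.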
# Klebsiella pneumoniae [2] = experiment: Antibacterial activity against Klebsiella pneumoniae NCTC 13443 assessed as bacterial growth inhibition by broth microdilution assay; assay type: functional; method in brief: as §1
# Acinetobacter baumannii [3] = experiment: Antibacterial activity against multidrug-resistant Acinetobacter baumannii assessed as bacterial growth inhibition by broth microdilution assay; assay type: functional
# Method in brief: (§2)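 Broth microdilution MIC. Strains grown overnight on blood agar at 37 °C, colonies suspended in TSB and grown to OD600 0.5. Compounds dissolved in DMSO (6.4 mg mL−1 stock), diluted serially in CAMHB (12.5 μg mL−1 Mg2+, 20 μg mL−1 Ca2+) on polypropylene plates. Final inoculum 10^6 CFU mL−1, 37 °C under gas-permeable membrane. MIC is the lowest concentration with no visible growth, consistent across at least triplicate experiments.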
# Pseudomonas aeruginosa [4] = experiment: Antibacterial activity against Pseudomonas aeruginosa NRZ 03961 assessed as bacterial growth inhibition by broth microdilution assay; assay type: functional; method in brief: as §1
# Acinetobacter baumannii [5] = experiment: Antibacterial activity against Acinetobacter baumannii 2018-006 assessed as bacterial growth inhibition by broth microdilution assay; assay type: functional; method in brief: as §2
# Acinetobacter baumannii [6] = experiment: Antibacterial activity against Acinetobacter baumannii ATCC 19606 assessed as bacterial growth inhibition by broth microdilution assay; assay type: functional; method in brief: as §2
# Klebsiella pneumoniae [7] = experiment: Antibacterial activity against Klebsiella pneumoniae JS-123 assessed as bacterial growth inhibition by broth microdilution assay; assay type: functional; method in brief: as §1
# Pseudomonas aeruginosa [8] = experiment: Antibacterial activity against Pseudomonas aeruginosa ATCC 27853 assessed as bacterial growth inhibition by broth microdilution assay; assay type: functional; method in brief: as §1
# Escherichia coli [9] = experiment: Antibacterial activity against Escherichia coli 1313 assessed as bacterial growth inhibition by broth microdilution assay; assay type: functional; method in brief: as §1
# Acinetobacter baumannii [10] = experiment: Antibacterial activity against Acinetobacter baumannii ATCC 17978 assessed as bacterial growth inhibition by broth microdilution assay; assay type: functional; method in brief: as §2
# [11] = Cytotoxicity against human ciPTEC cells assessed as reduction in cell viability at 250 uM incubated for 24 hrs by PrestoBlue reagent based fluorescence assay; assay type: toxicity
# Method in brief: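 Differentiated ciPTEC-14.4 (conditionally immortalized) cells were washed with HBSS and then exposed to 250 μM compound in serum-free supplemented DMEM/F-12 for 24 h at 37 °C. After an HBSS wash, cells were incubated with 10% PrestoBlue in HBSS at 37 °C in the dark. Fluorescence was read at ex 530/em 590 nm, background-corrected, and expressed relative to medium-only cells; triplicates.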
# Klebsiella pneumoniae [12] = experiment: Antibacterial activity against Klebsiella pneumoniae ATCC 13883 assessed as bacterial growth inhibition by broth microdilution assay; assay type: functional; method in brief: as §1
# Pseudomonas aeruginosa [13] = experiment: Antibacterial activity against Pseudomonas aeruginosa NRZ 08418 assessed as bacterial growth inhibition by broth microdilution assay; assay type: functional; method in brief: as §1
# Escherichia coli [14] = experiment: Antibacterial activity against multidrug-resistant Escherichia coli NCTC 13846 assessed as bacterial growth inhibition by broth microdilution assay; assay type: functional; method in brief: as §2
# [15] = Cytotoxicity against human ciPTEC cells assessed as reduction in cell viability incubated for 24 hrs by PrestoBlue reagent based fluorescence assay; assay type: toxicity; conditions: read-out: TC50
# Method in brief: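 ciPTEC-14.4 cells, differentiated, were treated for 24 h at 37 °C with compound at 100, 250, 500 or 1000 μM in serum-free DMEM/F-12 with insulin, transferrin, selenium, hydrocortisone, EGF and triiodothyronine. Viability was measured with 10% PrestoBlue in HBSS (fluorescence ex 530/em 590 nm), corrected for reagent background and normalized to untreated, medium-only control.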
smiles,measurement,setting,value
CC(C)C[C@@H]1NC(=O)[C@@H](Cc2ccccc2)NC(=O)[C@H](CCN)NC(=O)[C@@H](NC(=O)[C@H](CCN)NC(=O)[C@@H](NC(=O)[C@H](N)CSSCCC2CCCCC2)[C@@H](C)O)CCNC(=O)[C@H]([C@@H](C)O)NC(=O)[C@H](CCN)NC(=O)[C@H](CCN)NC1=O,MIC,Escherichia coli [1],1 µg/mL
same,MIC,Klebsiella pneumoniae [2],2 µg/mL
same,MIC,Acinetobacter baumannii [3],1 µg/mL
same,MIC,Pseudomonas aeruginosa [4],4 µg/mL
same,MIC,Acinetobacter baumannii [5],0.5 µg/mL
same,MIC,Acinetobacter baumannii [6],0.5 µg/mL
same,MIC,Klebsiella pneumoniae [7],2 µg/mL
same,MIC,Pseudomonas aeruginosa [8],2 µg/mL
same,MIC,Escherichia coli [9],2 µg/mL
same,MIC,Acinetobacter baumannii [10],1 µg/mL
same,Activity,[11],> 50%
same,MIC,Klebsiella pneumoniae [12],1 µg/mL
same,MIC,Pseudomonas aeruginosa [13],4 µg/mL
same,MIC,Escherichia coli [14],8 µg/mL
CC(C)C[C@@H]1NC(=O)[C@@H](Cc2ccccc2)NC(=O)[C@H](CCN)NC(=O)[C@@H](NC(=O)[C@H](CCN)NC(=O)[C@@H](NC(=O)[C@H](N)CSSCc2cccc(Cl)c2)[C@@H](C)O)CCNC(=O)[C@H]([C@@H](C)O)NC(=O)[C@H](CCN)NC(=O)[C@H](CCN)NC1=O,MIC,Escherichia coli [1],1 µg/mL
same,MIC,Klebsiella pneumoniae [2],0.25 µg/mL
same,MIC,Acinetobacter baumannii [3],4 µg/mL
same,MIC,Pseudomonas aeruginosa [4],1 µg/mL
same,MIC,Acinetobacter baumannii [5],2 µg/mL
same,MIC,Acinetobacter baumannii [6],1 µg/mL
same,MIC,Klebsiella pneumoniae [7],0.25 µg/mL
same,MIC,Pseudomonas aeruginosa [8],4 µg/mL
same,MIC,Escherichia coli [9],0.125 µg/mL
same,MIC,Acinetobacter baumannii [10],1 µg/mL
same,Activity,[11],> 50%
same,MIC,Klebsiella pneumoniae [12],0.5 µg/mL
same,MIC,Pseudomonas aeruginosa [13],2 µg/mL
same,MIC,Escherichia coli [14],4 µg/mL
CC(C)CCSSC[C@@H](N)C(=O)N[C@H](C(=O)N[C@@H](CCN)C(=O)N[C@H]1CCNC(=O)[C@H]([C@@H](C)O)NC(=O)[C@H](CCN)NC(=O)[C@H](CCN)NC(=O)[C@H](CC(C)C)NC(=O)[C@@H](Cc2ccccc2)NC(=O)[C@H](CCN)NC1=O)[C@@H](C)O,MIC,Escherichia coli [1],1 µg/mL
same,MIC,Klebsiella pneumoniae [2],0.5 µg/mL
same,MIC,Acinetobacter baumannii [3],1 µg/mL
same,MIC,Pseudomonas aeruginosa [4],2 µg/mL
same,MIC,Acinetobacter baumannii [5],0.5 µg/mL
same,MIC,Acinetobacter baumannii [6],0.5 µg/mL
same,MIC,Klebsiella pneumoniae [7],0.25 µg/mL
same,MIC,Pseudomonas aeruginosa [8],1 µg/mL
same,MIC,Escherichia coli [9],≤ 0.125 µg/mL
same,MIC,Acinetobacter baumannii [10],1 µg/mL
same,Activity,[11],> 50%
same,MIC,Klebsiella pneumoniae [12],0.5 µg/mL
same,MIC,Pseudomonas aeruginosa [13],1 µg/mL
same,MIC,Escherichia coli [14],8 µg/mL
CC(C)C[C@@H]1NC(=O)[C@@H](Cc2ccccc2)NC(=O)[C@H](CCN)NC(=O)[C@@H](NC(=O)[C@H](CN)NC(=O)[C@@H](NC(=O)[C@H](N)CSSCc2cccc(Cl)c2)[C@@H](C)O)CCNC(=O)[C@H]([C@@H](C)O)NC(=O)[C@H](CCN)NC(=O)[C@H](CCN)NC1=O,MIC,Escherichia coli [1],2 µg/mL
same,MIC,Klebsiella pneumoniae [2],2 µg/mL
same,MIC,Acinetobacter baumannii [3],8 µg/mL
same,MIC,Pseudomonas aeruginosa [4],2 µg/mL
same,MIC,Acinetobacter baumannii [5],2 µg/mL
same,MIC,Acinetobacter baumannii [6],0.5 µg/mL
same,MIC,Klebsiella pneumoniae [7],0.5 µg/mL
same,MIC,Pseudomonas aeruginosa [8],4 µg/mL
same,MIC,Escherichia coli [9],≤ 0.125 µg/mL
same,MIC,Acinetobacter baumannii [10],≤ 0.25 µg/mL
same,MIC,Klebsiella pneumoniae [12],0.5 µg/mL
same,MIC,Pseudomonas aeruginosa [13],2 µg/mL
same,MIC,Escherichia coli [14],2 µg/mL
CC(C)C[C@@H]1NC(=O)[C@@H](Cc2ccccc2)NC(=O)[C@H](CCN)NC(=O)[C@@H](NC(=O)[C@@H](CN)NC(=O)[C@@H](NC(=O)[C@H](N)CSSCc2cccc(Cl)c2)[C@@H](C)O)CCNC(=O)[C@H]([C@@H](C)O)NC(=O)[C@H](CCN)NC(=O)[C@H](CCN)NC1=O,MIC,Escherichia coli [1],2 µg/mL
same,MIC,Klebsiella pneumoniae [2],8 µg/mL
same,MIC,Acinetobacter baumannii [3],0.5 µg/mL
same,MIC,Pseudomonas aeruginosa [4],2 µg/mL
same,MIC,Acinetobacter baumannii [5],0.5 µg/mL
same,MIC,Acinetobacter baumannii [6],0.5 µg/mL
same,MIC,Klebsiella pneumoniae [7],2 µg/mL
same,MIC,Pseudomonas aeruginosa [8],1 µg/mL
same,MIC,Escherichia coli [9],0.5 µg/mL
same,MIC,Acinetobacter baumannii [10],0.5 µg/mL
same,MIC,Klebsiella pneumoniae [12],0.5 µg/mL
same,MIC,Pseudomonas aeruginosa [13],0.5 µg/mL
same,MIC,Escherichia coli [14],16 µg/mL
CC(C)C[C@@H]1NC(=O)[C@@H](Cc2ccccc2)NC(=O)[C@H](CCN)NC(=O)[C@@H](NC(=O)[C@@H](CCN)NC(=O)[C@@H](NC(=O)[C@H](N)CSSCc2cccc(Cl)c2)[C@@H](C)O)CCNC(=O)[C@H]([C@@H](C)O)NC(=O)[C@H](CCN)NC(=O)[C@H](CCN)NC1=O,MIC,Escherichia coli [1],2 µg/mL
same,MIC,Klebsiella pneumoniae [2],0.5 µg/mL
same,MIC,Acinetobacter baumannii [3],1 µg/mL
same,MIC,Pseudomonas aeruginosa [4],2 µg/mL
same,MIC,Acinetobacter baumannii [5],0.5 µg/mL
same,MIC,Acinetobacter baumannii [6],0.5 µg/mL
same,MIC,Klebsiella pneumoniae [7],0.5 µg/mL
same,MIC,Pseudomonas aeruginosa [8],2 µg/mL
same,MIC,Escherichia coli [9],0.5 µg/mL
same,MIC,Acinetobacter baumannii [10],1 µg/mL
same,MIC,Klebsiella pneumoniae [12],1 µg/mL
same,MIC,Pseudomonas aeruginosa [13],2 µg/mL
same,MIC,Escherichia coli [14],4 µg/mL
CC[C@H](C)CCCCC(=O)N[C@@H](CCN)C(=O)N[C@H](C(=O)N[C@@H](CCN)C(=O)N[C@H]1CCNC(=O)[C@H]([C@@H](C)O)NC(=O)[C@H](CCN)NC(=O)[C@H](CCN)NC(=O)[C@H](CC(C)C)NC(=O)[C@@H](Cc2ccccc2)NC(=O)[C@H](CCN)NC1=O)[C@@H](C)O (X1-[Dab]T[Dab][Dab][Dab][dF]L[Dab][Dab]T; lactam 4-C),MIC,Escherichia coli [1],1 µg/mL
same,CC50 at 24 h,[15],1480 µM
same,MIC,Klebsiella pneumoniae [2],0.5 µg/mL
same,MIC,Acinetobacter baumannii [3],0.5 µg/mL
same,MIC,Pseudomonas aeruginosa [4],1 µg/mL
same,MIC,Acinetobacter baumannii [5],0.125 µg/mL
same,MIC,Acinetobacter baumannii [6],0.25 µg/mL
same,MIC,Klebsiella pneumoniae [7],0.25 µg/mL
same,MIC,Pseudomonas aeruginosa [8],1 µg/mL
same,MIC,Escherichia coli [9],0.125 µg/mL
same,MIC,Acinetobacter baumannii [10],0.25 µg/mL
same,Activity,[11],85%
same,MIC,Klebsiella pneumoniae [12],0.25 µg/mL
same,MIC,Pseudomonas aeruginosa [13],1 µg/mL
same,MIC,Escherichia coli [14],4 µg/mL

# — ChEMBL document CHEMBL5356951, “Semisynthetic polymyxins with potent antibacterial activity and reduced kidney cell toxicity” (RSC Med Chem, 2023)
